In ChEMBL document CHEMBL1806481, “Synthesis and anti-inflammatory activity of novel biscoumarin-chalcone hybrids” (Bioorg Med Chem Lett, 2011):
The source made the active and inactive calls. No cut-off for these calls is given here.

Key:
[1] = test system: Rattus norvegicus; assay: Antiinflammatory activity in albino rat assessed as inhibition of carrageenin-induced paw oedema at 100 mg/kg, po after 3 hrs by plethysmographic analysis relative to control; type: functional
How it was run: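 Rats received 100 mg/kg po. Oedema was induced by subplantar injection of 0.1 ml of 1% carrageenin into one hind paw. Paw volume was measured plethysmographically immediately after the injection and at 3 h. The volume difference gave the oedema, and percent inhibition was calculated against the control group. Ibuprofen was the reference at an equivalent dose.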

[2] = Antioxidant activity assessed as inhibition non-enzymatic reactants generated hydroxyl radical production at 100 ug/ml after 90 mins by spectrophotometry; type: functional
[3] = Antiinflammatory activity in whole blood assessed as inhibition of LPS-induced TNFalpha production at 200 ug/ml; type: functional
[4] = Antiinflammatory activity in whole blood assessed as inhibition of LPS-induced TNFalpha production at 400 ug/ml; type: functional
[5] = Antiinflammatory activity in whole blood assessed as inhibition of LPS-induced TNFalpha production; type: functional, tissue-based
[6] = Antioxidant activity assessed as inhibition of xanthine-xanthine oxidase generated superoxide anion radical production assessed as formazone formation at 200 ug/ml after 30 mins by spectrophotometric analysis; type: functional
How it was run: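 Superoxide generation was run with and without compound at 200 µg/mL. Fractions were sonicated in phosphate buffer, and mixtures were incubated at 37 °C for 30 min. The reaction was stopped with glacial acetic acid, and formazone formed was measured spectrophotometrically. Allopurinol was the standard, and values are mean SD of six.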

[7] = Antioxidant activity assessed as inhibition microsomal lipid peroxidation at 200 ug/ml by thiobarbituric acid test; type: functional; conditions: Microsome
How it was run: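 Microsomal lipid peroxidation was measured with compound at 200 µg/mL and read as nmol MDA formed per mg protein. α-Tocopherol at 100 µg/mL was the standard. Values are mean SD of six.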

[8] = Antioxidant activity assessed as inhibition non-enzymatic reactants generated hydroxyl radical production at 200 ug/ml after 90 mins by spectrophotometry; type: functional
How it was run: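 Hydroxyl radicals were generated non-enzymatically from deoxyribose (2.8 mM), FeSO4·7H2O (2 mM), sodium ascorbate (2.0 mM) and H2O2 (2.8 mM) in 50 mM KH2PO4 buffer, pH 7.4. Final volume was 2.5 mL, with or without test compound at 200 µg/mL. Mixtures were incubated at 37 °C for 90 min, MDA formed was measured, and mannitol was the standard. Values are mean SD of six.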

[9] = test system: Rattus norvegicus; assay: Toxicity in albino rat at 100 mg/kg, po by autopsy; type: organism-based; design: dose 100 mg/kg, route oral; conditions: in vivo
[10] = Toxicity in albino rat assessed as survival at 100 mg/kg, po; type: organism-based; design: dose 100 mg/kg, route oral; conditions: in vivo, read-out: Activity
How it was run: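 Albino rats were dosed orally in the carrageenin hind-paw oedema study. Survival was recorded, and animals were examined macroscopically and by autopsy.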

[11] = test system: Rattus norvegicus; assay: Toxicity in albino rat at 100 mg/kg, po by macroscopic analysis; conditions: in vivo
[12] = Antioxidant activity assessed as inhibition microsomal lipid peroxidation at 100 ug/ml by thiobarbituric acid test; type: functional; conditions: Microsome
[13] = Antioxidant activity assessed as inhibition of xanthine-xanthine oxidase generated superoxide anion radical production assessed as formazone formation at 20 ug/ml after 30 mins by spectrophotometric analysis; type: functional
How it was run: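 Reaction mixtures in phosphate buffer incubated at 37 °C for 30 min, then stopped with 0.5 mL glacial acetic acid. Superoxide quantified as formazone formed (nmol/min), read spectrophotometrically. Mean SD of six values.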

In the case of COC(=O)c1cc2cc(/C=C/C(=O)c3ccco3)c3c(ccc4c(C)cc(=O)oc43)c2oc1=O, the inhibition [1] is reported as “inactive”.
In the case of CCOC(=O)c1cc2cc(/C=C/C(=O)c3ccccc3)c3c(ccc4c(C)cc(=O)oc43)c2oc1=O, the inhibition [1] is reported as “inactive”.
Work on OC[C@@H](O)[C@@H](O)[C@H](O)[C@H](O)CO yielded an inhibition [2] of 40%.
For COC(=O)c1cc2cc(/C=C/C(=O)c3ccc(C)cc3)c3c(ccc4c(C)cc(=O)oc43)c2oc1=O, the inhibition [1] was “inactive”.
With CC(=O)c1cc2cc(/C=C/C(=O)c3ccco3)c3c(ccc4c(C)cc(=O)oc43)c2oc1=O the inhibition at 200 µg/mL [3] was 25%, the inhibition at 400 µg/mL [4] was 43% and the inhibition [5] was “Dose-dependent effect”. For the same molecule, the inhibition in vivo at 100 mg/kg [1] was 26%.
Molecule CC(C)Cc1ccc(C(C)C(=O)O)cc1 (stereo unspecified) [IBUPROFEN] has an inhibition in vivo at 100 mg/kg [1] of 59.5%.
Molecule COC(=O)c1cc2cc(/C=C/C(=O)c3ccccc3)c3c(ccc4c(C)cc(=O)oc43)c2oc1=O has an inhibition [6] of 29%, an inhibition at 200 µg/mL [3] of 4% and an inhibition [7] of 23%. For the same molecule, the inhibition [8] was 27%, the inhibition at 400 µg/mL [4] was 21% and the inhibition [5] was “Dose-dependent effect”. It also gave an inhibition in vivo at 100 mg/kg [1] of 33%.
With CCOC(=O)c1cc2cc(/C=C/C(=O)c3cccs3)c3c(ccc4c(C)cc(=O)oc43)c2oc1=O the inhibition [6] was 24%, the Activity [9] was “Non-toxic” and the survival [10] was 80%. For the same molecule, the inhibition [7] was 27%, the inhibition [8] was 26% and the Activity [11] was “Non-toxic”. It also gave an inhibition in vivo at 100 mg/kg [1] of 8.77%.
In the case of Cc1c(C)c2c(c(C)c1O)CC[C@@](C)(CCC[C@H](C)CCC[C@H](C)CCCC(C)C)O2, the inhibition [12] is reported as 41%.
With CCOC(=O)c1cc2cc(/C=C/C(=O)c3ccc(C)cc3)c3c(ccc4c(C)cc(=O)oc43)c2oc1=O the inhibition [1] was “inactive”.
With CCOC(=O)c1cc2cc(/C=C/C(=O)c3ccco3)c3c(ccc4c(C)cc(=O)oc43)c2oc1=O the inhibition [6] was 30%, the Activity [9] was “Non-toxic” and the survival [10] was 80%. The inhibition [7] was 24%, the inhibition [8] was 21% and the Activity [11] was “Non-toxic”. It also gave an inhibition in vivo at 100 mg/kg [1] of 13%.
Oc1ncnc2[nH]ncc12 gave an inhibition [13] of 42%.
In the case of COC(=O)c1cc2cc(/C=C/C(=O)c3cccs3)c3c(ccc4c(C)cc(=O)oc43)c2oc1=O, the Activity [9] is reported as “Non-toxic”, the survival [10] is reported as 80% and the Activity [11] is reported as “Non-toxic”. It also gave an inhibition in vivo at 100 mg/kg [1] of 3.5%.
For CC(=O)c1cc2cc(/C=C/C(=O)c3ccc(C)cc3)c3c(ccc4c(C)cc(=O)oc43)c2oc1=O, the inhibition at 200 µg/mL [3] was 33%, the inhibition at 400 µg/mL [4] was 47% and the inhibition [5] was “Dose-dependent effect”. For the same molecule, the inhibition in vivo at 100 mg/kg [1] was 29%.
